Data from ChEMBL document CHEMBL4190233, “Exploring the cycloheptathiophene-3-carboxamide scaffold to disrupt the interactions of the influenza polymerase subunits and obtain potent anti-influenza activity” (Eur J Med Chem, 2017).

Key:
[1] = target: PA/PB1 (Influenza A virus (A/Puerto Rico/8/1934(H1N1)), UniProt P03431+P03433); experiment: Inhibition of Influenza A virus 6His-tagged PA (239 to 716 residues)/GST-tagged PB1 (1 to 25 residues) protein-protein interaction expressed in Escherichia coli measured after overnight incubation by ELISA
[2] = Cytotoxicity against MDCK cells assessed as reduction in cell viability after 48 hrs by MTT assay; assay type: cell-based, Canis lupus familiaris; details: dog
Method in brief: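 MDCK cells, 2 x 10⁴/well, grown 24 h, then exposed to serial compound dilutions or DMSO in DMEM/10% FBS for 48 h at 37 °C. MTT (5 mg/mL in PBS) was added for 4 h, then cells were lysed in solubilization solution overnight at 37 °C and read at 620 nm.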

[3] = tested on: Influenza A virus; experiment: Antiviral activity against Influenza A virus A/PR/8/34 (H1N1) infected in MDCK cells measured after 48 hrs post infection by plaque reduction assay; assay type: functional, organism-based; details: A/Puerto Rico/8/1934(H1N1)
Method in brief: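 MDCK cells, 5 x 10⁵/well, grown 24 h at 37 °C, washed in serum-free DMEM, then infected with A/PR/8/34 (Cambridge lineage) at 40 PFU/well for 1 h at 37 °C. Medium held TPCK-trypsin 1 μg/mL and 0.14% BSA, with compound at varied concentrations or DMSO. Overlay was the same medium plus 1.2% Avicel. At 48 h cells were formaldehyde-fixed and toluidine-blue stained. Plaques were counted against DMSO (100%).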

[4] = Therapeutic index, ratio of CC50 for MDCK cells to EC50 for Influenza A virus A/PR/8/34 (H1N1) infected in MDCK cells; assay type: toxicity, cell-based; details: dog, read-out: Ratio CC50/EC50

Q: What does the source list for `O=C(Nc1sc2c(c1C(=O)NCc1ccccn1)CCCCC2)c1ccccc1O`?
A: IC50 [1]: 33 µM; CC50 at 48 h [2]: > 250 µM; EC50 [3]: > 100 µM

Q: Which results are given for `NC(=O)c1ncn([C@@H]2O[C@H](CO)[C@@H](O)[C@H]2O)n1` [RIBAVIRIN]?
A: CC50 at 48 h [2]: > 250 µM; EC50 [3]: 10 µM

Q: With `COc1ccccc1C(=O)Nc1sc2c(c1C(=O)Nc1ccc(Cl)cc1)CCCCC2` as the compound, how does the IC50 [1] read?
A: 78 µM

Q: And the CC50 at 48 h [2]?
A: > 250 µM

Q: And the EC50 [3]?
A: 82 µM

Q: For `O=C(Nc1sc2c(c1C(=O)NC1CCCCC1)CCCCC2)c1ccccc1O`, which IC50 [1] is on record?
A: 114 µM

Q: What about the CC50 at 48 h [2] of the same compound?
A: 172 µM

Q: And the EC50 [3]?
A: > 100 µM

Q: What does the source list for `CC(C)NC(=O)c1c(NC(=O)c2ccccc2O)sc2c1CCCCC2`?
A: IC50 [1]: > 200 µM; CC50 at 48 h [2]: > 250 µM; EC50 [3]: > 100 µM

Q: Which IC50 [1] does the source give for `O=C(Nc1sc2c(c1C(=O)Nc1ccc(F)cc1)CCCCC2)c1ccccc1O` here?
A: 20 µM

Q: What about the selectivity ratio [4] of the same compound?
A: > 200

Q: What about the CC50 at 48 h [2] of the same compound?
A: > 250 µM

Q: What about the EC50 [3] of the same compound?
A: 1.2 µM

Q: For `Nc1ccccc1C(=O)Nc1sc2c(c1C(=O)Nc1ccccn1)CCCCC2`, which IC50 [1] is on record?
A: > 200 µM

Q: And the CC50 at 48 h [2]?
A: > 250 µM

Q: What about the EC50 [3] of the same compound?
A: 101 µM

Q: What does the source list for `O=C(Nc1sc2c(c1C(=O)Nc1ccccc1O)CCCCC2)c1ccc(Cl)cc1`?
A: IC50 [1]: 26 µM; CC50 at 48 h [2]: 28 µM; EC50 [3]: 1.8 µM

Q: With `O=C(Nc1sc2c(c1C(=O)Nc1ccc(Cl)cc1)CCCCC2)c1ccccc1O` as the compound, how does the IC50 [1] read?
A: 18 µM

Q: And the selectivity ratio [4]?
A: > 200

Q: And the CC50 at 48 h [2]?
A: > 250 µM

Q: What about the EC50 [3] of the same compound?
A: 1.2 µM

Q: For `CSCC[C@H](N)C(=O)N[C@@H](CC(=O)O)C(=O)N[C@H](C(=O)N[C@@H](CC(N)=O)C(=O)N1CCC[C@H]1C(=O)N[C@H](C(=O)N[C@@H](CC(C)C)C(=O)N[C@@H](CC(C)C)C(=O)N[C@@H](Cc1ccccc1)C(=O)N[C@@H](CC(C)C)C(=O)N[C@@H](CCCCN)C(=O)N[C@H](C(=O)N1CCC[C@H]1C(=O)N[C@@H](C)C(=O)N[C@@H](CCC(N)=O)C(=O)O)C(C)C)[C@@H](C)O)C(C)C`, which CC50 at 48 h [2] is on record?
A: > 100 µM

Q: What about the EC50 [3] of the same compound?
A: 41 µM

Q: For `O=C(Nc1sc2c(c1C(=O)Nc1ccccn1)CCCCC2)c1cccc(O)c1`, which IC50 [1] is on record?
A: 23 µM

Q: What about the CC50 at 48 h [2] of the same compound?
A: 248 µM

Q: And the EC50 [3]?
A: 22 µM

Q: Which IC50 [1] does the source give for `O=C(Nc1sc2c(c1C(=O)Nc1ccccn1)CCCCC2)c1ccc(O)cc1` here?
A: 26 µM

Q: What about the CC50 at 48 h [2] of the same compound?
A: > 250 µM

Q: And the EC50 [3]?
A: 19 µM

Q: Which results are given for `O=C(Nc1sc2c(c1C(=O)Nc1ccccc1O)CCCCC2)c1ccccn1`?
A: IC50 [1]: 118 µM; CC50 at 48 h [2]: > 250 µM; EC50 [3]: 8.2 µM

Q: Which IC50 [1] does the source give for `O=C(Nc1sc2c(c1C(=O)N1CCN(c3ccccn3)CC1)CCCCC2)c1ccccc1O` here?
A: 197 µM

Q: What about the CC50 at 48 h [2] of the same compound?
A: 145 µM

Q: What about the EC50 [3] of the same compound?
A: > 100 µM

Q: With `O=C(Nc1sc2c(c1C(=O)Nc1ccccn1)CCCCC2)c1ccccc1O` as the compound, how does the IC50 [1] read?
A: 15 µM

Q: What about the selectivity ratio [4] of the same compound?
A: > 96

Q: What about the CC50 at 48 h [2] of the same compound?
A: > 250 µM

Q: And the EC50 [3]?
A: 2.6 µM

Q: Which IC50 [1] does the source give for `Nc1ccc(C(=O)Nc2sc3c(c2C(=O)Nc2ccccn2)CCCCC3)cc1` here?
A: 65 µM

Q: And the CC50 at 48 h [2]?
A: > 250 µM

Q: What about the EC50 [3] of the same compound?
A: 0.26 µM

Q: Which results are given for `O=C(Nc1sc2c(c1C(=O)NCc1ccccc1)CCCCC2)c1ccccc1O`?
A: IC50 [1]: 191 µM; CC50 at 48 h [2]: 172 µM; EC50 [3]: > 100 µM

Q: What does the source list for `COc1ccccc1C(=O)Nc1sc2c(c1C(=O)Nc1ccccn1)CCCCC2`?
A: IC50 [1]: 22 µM; CC50 at 48 h [2]: 147 µM; EC50 [3]: 86 µM

Q: Which results are given for `O=C(Nc1sc2c(c1C(=O)Nc1ccccc1)CCCCC2)c1ccccc1O`?
A: IC50 [1]: 58 µM; CC50 at 48 h [2]: > 250 µM; EC50 [3]: 30 µM

Q: What does the source list for `CC(C)(C)NC(=O)c1c(NC(=O)c2ccccc2O)sc2c1CCCCC2`?
A: IC50 [1]: 156 µM; CC50 at 48 h [2]: > 250 µM; EC50 [3]: > 100 µM

Q: With `O=C(Nc1sc2c(c1C(=O)Nc1nccs1)CCCCC2)c1ccccc1O` as the compound, how does the IC50 [1] read?
A: 69 µM

Q: What about the selectivity ratio [4] of the same compound?
A: > 1390

Q: What about the CC50 at 48 h [2] of the same compound?
A: > 250 µM

Q: What about the EC50 [3] of the same compound?
A: 0.18 µM

Q: With `COc1ccccc1NC(=O)c1c(NC(=O)c2ccc(Cl)cc2)sc2c1CCCCC2` as the compound, how does the IC50 [1] read?
A: 45 µM

Q: What about the CC50 at 48 h [2] of the same compound?
A: > 250 µM

Q: And the EC50 [3]?
A: 24 µM

Q: With `CN1CCN(C(=O)c2c(NC(=O)c3ccccc3O)sc3c2CCCCC3)CC1` as the compound, how does the IC50 [1] read?
A: > 200 µM

Q: And the CC50 at 48 h [2]?
A: > 250 µM

Q: And the EC50 [3]?
A: 94 µM
